For assay [1], the system named is Serine/threonine-protein kinase B-raf (Homo sapiens), P15056 [V600E]. As to the kind of experiment: Inhibition of human BRAF V600E mutant at 10 uM by ELISA.
The target of assay [2] is Serine/threonine-protein kinase B-raf (Homo sapiens, UniProt P15056). Briefly: Inhibition of human wild type BRAF at 10 uM by ELISA. In a few lines:
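Wild-type BRAF kinase inhibition run in the same manner as the V600E-B-RAF ELISA, reported as percent inhibition at 10 µM.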

Assay [3] has as its system HL-60(TB). Briefly: Cytotoxicity against human HL-60(TB) cells assessed as reduction in cell viability after 48 hrs by SRB assay. Type of assay: functional, cell-based. Particulars: HL-60, 48 h. Summed up:
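Tested within the NCI sixty human cancer cell line panel. IC50 is the concentration that reduces cellular growth to 50% of untreated cells after treatment.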

Assay [4] concerns K562. As to the kind of experiment: Cytotoxicity against human K562 cells assessed as reduction in cell viability after 48 hrs by SRB assay. Type of assay: functional, cell-based. The note with it: K562, 48 h. Summed up:
(§1)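 Cell lines from the NCI sixty human cancer cell line panel. IC50 taken as the concentration that reduces cellular growth to 50% of untreated cells.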

The next assay deals with NCI-H460. Briefly: Cytotoxicity against human NCI-H460 cells assessed as reduction in cell viability after 48 hrs by SRB assay. Type of assay: functional, cell-based. Particulars: NCI-H460, 48 h. Summed up: as §1
The test system of another assay is NCI-H522. Briefly: Cytotoxicity against human NCI-H522 cells assessed as reduction in cell viability after 48 hrs by SRB assay. Particulars: NCI-H522, 48 h. Type of assay: functional, cell-based. Summed up:
as §1

In the next assay the test system is HCT-116. As to the kind of experiment: Cytotoxicity against human HCT116 cells assessed as reduction in cell viability after 48 hrs by SRB assay. Particulars: HCT-116, 48 h. Type of assay: functional, cell-based. Summed up:
as §1

Another assay deals with M14. Briefly: Cytotoxicity against human M14 cells assessed as reduction in cell viability after 48 hrs by SRB assay. Type of assay: functional, cell-based. Particulars: M14, 48 h. Summed up:
as §1

The subject of the next assay is SK-MEL-2. Briefly: Cytotoxicity against human SK-MEL-2 cells assessed as reduction in cell viability after 48 hrs by SRB assay. Type of assay: functional, cell-based. Particulars: SK-MEL-2, 48 h. Summed up:
as §1

A further assay has as its system LOX IMVI. As to the kind of experiment: Cytotoxicity against human LOXIMVI cells assessed as reduction in cell viability after 48 hrs by SRB assay. Type of assay: functional, cell-based. In a few lines: as §1
A further assay concerns Malme-3M. Briefly: Cytotoxicity against human MALME-3M cells assessed as reduction in cell viability after 48 hrs by SRB assay. Type of assay: functional, cell-based. In a few lines: as §1
The test system of a further assay is IGROV-1. As to the kind of experiment: Cytotoxicity against human IGROV1 cells assessed as reduction in cell viability after 48 hrs by SRB assay. Type of assay: functional, cell-based. Particulars: IGROV-1, 48 h. In a few lines:
as §1

The next assay relates to SK-OV-3. Briefly: Cytotoxicity against human SKOV3 cells assessed as reduction in cell viability after 48 hrs by SRB assay. Particulars: SK-OV-3, 48 h. Type of assay: functional, cell-based. Summed up:
as §1

Another assay relates to ACHN. Briefly: Cytotoxicity against human ACHN cells assessed as reduction in cell viability after 48 hrs by SRB assay. Type of assay: functional, cell-based. In a few lines: as §1
The next assay relates to CAKI-1. Briefly: Cytotoxicity against human Caki1 cells assessed as reduction in cell viability after 48 hrs by SRB assay. Type of assay: functional, cell-based. Particulars: CAKI-1, 48 h. In a few lines:
as §1

The next assay deals with A498. Briefly: Cytotoxicity against human A498 cells assessed as reduction in cell viability after 48 hrs by SRB assay. Type of assay: functional, cell-based. Particulars: A498, 48 h. In a few lines: as §1
Another assay concerns DU-145. Briefly: Cytotoxicity against human DU145 cells assessed as reduction in cell viability after 48 hrs by SRB assay. The note with it: DU-145, 48 h. Type of assay: functional, cell-based. In a few lines: as §1
Another assay has as its system MDA-MB-231. Briefly: Cytotoxicity against human MDA-MB-231 cells assessed as reduction in cell viability after 48 hrs by SRB assay. Type of assay: functional, cell-based. The note with it: MDA-MB-231, 48 h. In a few lines: as §1
The next assay relates to Hs-578T. As to the kind of experiment: Cytotoxicity against human Hs 578T cells assessed as reduction in cell viability after 48 hrs by SRB assay. Type of assay: functional, cell-based. In a few lines: as §1
Assay [5] concerns the target Serine/threonine-protein kinase B-raf (Homo sapiens, UniProt P15056, V600E). As to the kind of experiment: Inhibition of human BRAF V600E mutant by ELISA.
Assay [6] has as its system HL-60(TB). Briefly: Cytotoxicity against human HL-60(TB) cells assessed as reduction in cell viability at 10 uM after 48 hrs by SRB assay relative to control. Type of assay: functional. The note with it: HL-60, 48 h.
For assay [7], the system named is K562. Briefly: Cytotoxicity against human K562 cells assessed as reduction in cell viability at 10 uM after 48 hrs by SRB assay relative to control. Type of assay: functional. The note with it: K562, 48 h.

Chain of Serine/threonine-protein kinase B-raf (Homo sapiens, UniProt P15056) (P15056 whole entry): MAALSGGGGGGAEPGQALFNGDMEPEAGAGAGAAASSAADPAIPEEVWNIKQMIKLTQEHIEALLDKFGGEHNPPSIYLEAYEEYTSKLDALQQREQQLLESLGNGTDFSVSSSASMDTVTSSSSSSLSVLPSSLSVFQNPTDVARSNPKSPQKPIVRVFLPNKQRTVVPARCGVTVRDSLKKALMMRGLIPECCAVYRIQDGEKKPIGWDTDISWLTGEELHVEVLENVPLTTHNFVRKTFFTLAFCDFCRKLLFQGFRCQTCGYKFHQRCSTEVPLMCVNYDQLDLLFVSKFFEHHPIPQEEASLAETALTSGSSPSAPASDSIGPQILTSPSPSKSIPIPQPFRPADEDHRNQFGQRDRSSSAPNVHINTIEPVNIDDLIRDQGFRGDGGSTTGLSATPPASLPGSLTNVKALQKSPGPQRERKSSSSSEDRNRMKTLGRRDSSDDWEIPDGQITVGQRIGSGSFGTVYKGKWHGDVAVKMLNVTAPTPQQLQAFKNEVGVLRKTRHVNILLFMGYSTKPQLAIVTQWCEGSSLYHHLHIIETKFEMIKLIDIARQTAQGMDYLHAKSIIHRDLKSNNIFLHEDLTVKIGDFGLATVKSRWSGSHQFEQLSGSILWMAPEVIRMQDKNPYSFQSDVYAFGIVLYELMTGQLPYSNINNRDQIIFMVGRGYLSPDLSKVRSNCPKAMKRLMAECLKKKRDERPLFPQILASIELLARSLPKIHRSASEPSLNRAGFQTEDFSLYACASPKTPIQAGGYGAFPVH
Chain of Serine/threonine-protein kinase B-raf (Homo sapiens), P15056 [V600E] (P15056 whole entry V600E): as the sequence (P15056 whole entry) above, with V600E counted along it
Chain of Serine/threonine-protein kinase B-raf (Homo sapiens, UniProt P15056, V600E) (P15056 2-766 V600E limits assumed): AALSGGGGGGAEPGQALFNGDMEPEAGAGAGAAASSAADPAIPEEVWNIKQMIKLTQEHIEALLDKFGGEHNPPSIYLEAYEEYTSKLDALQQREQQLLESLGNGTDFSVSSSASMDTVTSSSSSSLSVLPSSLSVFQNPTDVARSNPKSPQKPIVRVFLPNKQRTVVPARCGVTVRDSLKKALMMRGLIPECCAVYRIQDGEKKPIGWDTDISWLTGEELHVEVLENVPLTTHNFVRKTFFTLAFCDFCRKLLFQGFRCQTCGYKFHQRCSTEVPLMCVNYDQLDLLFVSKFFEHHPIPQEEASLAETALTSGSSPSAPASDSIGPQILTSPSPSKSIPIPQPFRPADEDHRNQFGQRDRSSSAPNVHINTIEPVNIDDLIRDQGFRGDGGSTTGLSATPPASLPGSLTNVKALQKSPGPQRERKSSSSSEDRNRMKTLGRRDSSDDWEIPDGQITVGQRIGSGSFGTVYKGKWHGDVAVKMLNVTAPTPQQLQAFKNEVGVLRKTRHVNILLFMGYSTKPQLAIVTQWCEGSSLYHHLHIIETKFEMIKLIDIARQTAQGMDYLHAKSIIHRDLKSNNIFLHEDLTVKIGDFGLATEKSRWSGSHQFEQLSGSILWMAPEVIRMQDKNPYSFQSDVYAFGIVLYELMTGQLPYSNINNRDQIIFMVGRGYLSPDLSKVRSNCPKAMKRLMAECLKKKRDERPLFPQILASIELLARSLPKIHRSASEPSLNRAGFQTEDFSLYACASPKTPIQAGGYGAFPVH

For the molecule `O=C(Nc1ccc(C(F)(F)F)cc1)Nc1ccc(F)c(C(=O)c2c[nH]c3ncccc23)c1F`, the inhibition in assay [1] was 98.7%; in [2] it was 79.3%. Further, the IC50 was 8.12 µM in the assay with HL-60(TB) [3]; 25.3 µM in the assay on K562 [4]; 26.4 µM in the assay on NCI-H460; 29.1 µM with NCI-H522; 15.5 µM in the assay on HCT-116; 24.3 µM in the assay with M14. Moreover, the IC50 in the assay on SK-MEL-2 is 21.1 µM; in the assay on LOX IMVI it was 27 µM; with Malme-3M, 12.3 µM; in the assay on IGROV-1, 9.66 µM; with SK-OV-3 it was 18.8 µM; with ACHN it was 21.3 µM. The IC50 in the assay with CAKI-1 was determined as 14 µM; with A498 it was 32.3 µM; in the assay on DU-145, 27.6 µM; in the assay on MDA-MB-231 it was 9.72 µM; in the assay with Hs-578T, 21.4 µM; in assay [5], 0.114 µM. Moreover, the inhibition at 10 µM in the assay on HL-60(TB) [6] came out at 67%; in the assay on K562 [7], 83%.
